Assay results from ChEMBL document CHEMBL1129967, “3'-Chloro-3 alpha-(diphenylmethoxy)tropane but not 4'-chloro-3 alpha-(diphenylmethoxy)tropane produces a cocaine-like behavioral profile” (J Med Chem, 1997).

Key:
[1] = biological target: T1, Muscarinic acetylcholine receptor M1 (Rattus norvegicus, UniProt P08482); assay: Displacement of [3H]pirenzepine binding at Muscarinic acetylcholine receptor M1 in rat brain P2 membranes.; assay type: cell membranes, Membrane
T1 sequence (P08482 whole entry): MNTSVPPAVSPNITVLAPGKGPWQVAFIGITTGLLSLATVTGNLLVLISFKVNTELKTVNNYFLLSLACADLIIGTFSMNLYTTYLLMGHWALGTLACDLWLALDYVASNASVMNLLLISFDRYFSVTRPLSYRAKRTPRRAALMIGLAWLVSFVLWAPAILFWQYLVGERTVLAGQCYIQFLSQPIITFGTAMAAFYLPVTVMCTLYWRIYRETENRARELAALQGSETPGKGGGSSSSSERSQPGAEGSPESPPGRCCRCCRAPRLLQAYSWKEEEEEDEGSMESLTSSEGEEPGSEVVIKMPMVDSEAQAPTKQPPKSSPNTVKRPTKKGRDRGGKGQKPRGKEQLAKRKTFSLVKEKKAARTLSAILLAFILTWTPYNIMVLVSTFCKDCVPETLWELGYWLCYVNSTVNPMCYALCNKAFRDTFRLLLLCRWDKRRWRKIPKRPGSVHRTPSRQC
Summary of the method: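 Rat brain P2 membranes (0.3 mg protein) in 50 mM Tris-HCl pH 7.4 with 5 mM MgCl2 and 5 nM [3H]pirenzepine. Nine competitor concentrations (0.03–300 nM), 60 min at 37 °C, filtered. Nonspecific binding defined with 10 μM QNB.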

[2] = biological target: Sodium-dependent dopamine transporter (Rattus norvegicus) (UniProt P23977); assay: Selectivity ratio for [3H]-DA uptake inhibition to DAT binding; assay type: functional
[3] = biological target: Sodium-dependent serotonin transporter (Rattus norvegicus) (UniProt P31652); assay: Percent inhibition at 10 uM for displacement of [3H]- citalopram binding at the serotonin transporter (5HTT).
Summary of the method: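 Run by a contract screening service under a published method: [3H]citalopram at 0.7 nM final concentration.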

[4] = biological target: T2, Sodium-dependent dopamine transporter (Rattus norvegicus, UniProt P23977); assay: Displacement of [3H]WIN-35428 binding to the dopamine transporter (DAT) in Rat Caudate Putamen
[5] = biological target: Norepinephrine transporter (Rattus norvegicus) (UniProt Q9WTR4); assay: Percent inhibition at 10 uM for displacement of [3H]- desmethylimipramine binding at the norepinephrine transporter (NET) in rat cortex.
Summary of the method: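 Run by a contract screening service under a published method: [3H]desmethylimipramine at 3.0 nM final concentration.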

[6] = biological target: T2, Sodium-dependent dopamine transporter; assay: [3H]-Dopamine uptake inhibition in rat caudate putamen; assay type: functional, tissue-based
Summary of the method: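 Rat caudate putamen chopped into 225 μm slices, in oxygenated Krebs-HEPES at 37 °C. Filtered, tracer extracted with methanol/HCl and counted; filter blank subtracted. IC50 from the linear portion of the concentration–response curve by linear regression.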

Norepinephrine transporter (Rattus norvegicus), sequence (Q9WTR4 as listed by the source): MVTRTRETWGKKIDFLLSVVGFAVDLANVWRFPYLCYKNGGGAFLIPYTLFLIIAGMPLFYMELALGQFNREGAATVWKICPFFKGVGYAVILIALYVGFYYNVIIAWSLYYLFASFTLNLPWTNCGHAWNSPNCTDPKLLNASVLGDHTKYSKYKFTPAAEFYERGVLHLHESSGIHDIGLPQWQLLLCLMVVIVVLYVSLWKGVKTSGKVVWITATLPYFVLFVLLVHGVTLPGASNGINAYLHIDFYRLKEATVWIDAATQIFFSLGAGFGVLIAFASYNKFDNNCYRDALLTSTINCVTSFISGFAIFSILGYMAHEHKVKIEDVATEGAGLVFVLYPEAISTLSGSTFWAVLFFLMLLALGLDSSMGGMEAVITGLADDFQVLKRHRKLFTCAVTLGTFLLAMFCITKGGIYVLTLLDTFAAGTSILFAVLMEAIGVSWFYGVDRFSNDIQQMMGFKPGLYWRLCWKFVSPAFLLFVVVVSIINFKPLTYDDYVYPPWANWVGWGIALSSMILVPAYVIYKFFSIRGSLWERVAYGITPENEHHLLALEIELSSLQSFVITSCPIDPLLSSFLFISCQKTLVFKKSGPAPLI
Sodium-dependent serotonin transporter (Rattus norvegicus), sequence (P31652 whole entry): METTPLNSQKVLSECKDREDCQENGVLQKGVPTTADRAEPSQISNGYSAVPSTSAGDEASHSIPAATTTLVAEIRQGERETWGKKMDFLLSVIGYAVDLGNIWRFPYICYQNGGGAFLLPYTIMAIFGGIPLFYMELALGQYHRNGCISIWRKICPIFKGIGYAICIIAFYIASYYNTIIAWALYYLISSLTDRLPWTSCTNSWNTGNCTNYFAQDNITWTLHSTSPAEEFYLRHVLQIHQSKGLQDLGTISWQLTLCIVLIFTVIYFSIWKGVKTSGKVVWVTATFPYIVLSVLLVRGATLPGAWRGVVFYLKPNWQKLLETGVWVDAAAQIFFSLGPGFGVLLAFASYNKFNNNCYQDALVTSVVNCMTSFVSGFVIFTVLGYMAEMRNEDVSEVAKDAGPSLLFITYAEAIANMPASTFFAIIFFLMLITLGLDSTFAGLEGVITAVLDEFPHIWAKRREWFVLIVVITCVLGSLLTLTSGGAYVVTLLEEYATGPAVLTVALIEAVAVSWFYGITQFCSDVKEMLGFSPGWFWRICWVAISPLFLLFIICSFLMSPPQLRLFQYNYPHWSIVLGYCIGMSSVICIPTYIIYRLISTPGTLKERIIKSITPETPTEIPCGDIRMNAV
Sodium-dependent dopamine transporter (Rattus norvegicus), sequence (P23977 whole entry): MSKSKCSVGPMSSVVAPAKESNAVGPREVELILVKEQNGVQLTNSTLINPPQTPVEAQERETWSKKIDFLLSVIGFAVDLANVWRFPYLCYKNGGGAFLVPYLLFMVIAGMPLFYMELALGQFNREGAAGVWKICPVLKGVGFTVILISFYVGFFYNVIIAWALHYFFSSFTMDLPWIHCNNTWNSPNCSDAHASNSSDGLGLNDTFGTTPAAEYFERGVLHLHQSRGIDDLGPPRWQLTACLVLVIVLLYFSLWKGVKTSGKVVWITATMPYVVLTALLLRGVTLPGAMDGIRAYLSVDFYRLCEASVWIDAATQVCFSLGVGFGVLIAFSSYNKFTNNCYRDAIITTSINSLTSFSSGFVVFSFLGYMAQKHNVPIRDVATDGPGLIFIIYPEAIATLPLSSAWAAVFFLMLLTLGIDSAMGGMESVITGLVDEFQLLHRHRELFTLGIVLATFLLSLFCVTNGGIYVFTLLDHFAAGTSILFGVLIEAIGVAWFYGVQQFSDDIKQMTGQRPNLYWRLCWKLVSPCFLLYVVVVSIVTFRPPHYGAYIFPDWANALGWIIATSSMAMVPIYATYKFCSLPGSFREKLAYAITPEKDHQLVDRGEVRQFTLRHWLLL
T2 sequence (P23977 whole entry): as above

SMILES	Ki [1] [nM]	Selectivity ratio [2]	I [3] [%]	Ki [4] [nM]	I [5] [%]	IC50 [6] [nM]
CN1[C@@H]2CC[C@H]1C[C@@H](OC(c1ccccc1)c1ccccc1N)C2 (some centres not stated) [AMINOBENZTROPINE]	1.12	0.2	16	1840	14	373
CN1[C@@H]2CC[C@H]1C[C@@H](OC(c1cccc(F)c1)c1cccc(F)c1)C2	0.85	8.6	72.6	47.4	75.6	407
CN1[C@@H]2CC[C@H]1C[C@@H](OC(c1ccccc1)c1ccccc1Cl)C2 (some centres not stated)	0.41	4.4	55.4	228	76.1	997
CN1[C@@H]2CC[C@H]1C[C@@H](OC(c1ccccc1)c1cccc(C(F)(F)F)c1)C2 (some centres not stated)	2.52	2.4	59.8	187	78.5	457
CN1[C@@H]2CC[C@H]1C[C@@H](OC(c1ccccc1)c1cccc(Cl)c1)C2 (some centres not stated)	0.98	10.6	24.5	21.6	74.7	228
CN1[C@@H]2CC[C@H]1C[C@@H](OC(c1ccccc1)c1cccc(F)c1)C2 (some centres not stated)	0.6	3.7	42.2	68.5	82.4	250
CN1C2CCC1CC(OC(c1ccccc1)c1ccc(Cl)cc1)C2 (configuration not stated)	1.48	3.8	34		32	
Cc1ccccc1C(O[C@H]1C[C@H]2CC[C@@H](C1)N2C)c1ccccc1 (some centres not stated)	0.5	3.9	35.7	309	66.5	1200
CN1[C@@H]2CC[C@H]1C[C@@H](OC(c1ccccc1)c1ccccc1F)C2 (some centres not stated)	0.43	2.8	22.3	50	17.8	140
